KCNQ1 act = potentiates or activates the human KCNQ1 potassium channel | CHO-K1 KCNQ1, thallium flux FluxOR fluorescence; stronger effect = higher value | P51787 | 0.35% of 310,000 active | B-score at 10 µM;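 active means fluorescence ratio B-score, a plate-corrected score, at least three library SD, with initial intensity B-score within 5 SD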
Target sequence (P51787 whole entry, looked up): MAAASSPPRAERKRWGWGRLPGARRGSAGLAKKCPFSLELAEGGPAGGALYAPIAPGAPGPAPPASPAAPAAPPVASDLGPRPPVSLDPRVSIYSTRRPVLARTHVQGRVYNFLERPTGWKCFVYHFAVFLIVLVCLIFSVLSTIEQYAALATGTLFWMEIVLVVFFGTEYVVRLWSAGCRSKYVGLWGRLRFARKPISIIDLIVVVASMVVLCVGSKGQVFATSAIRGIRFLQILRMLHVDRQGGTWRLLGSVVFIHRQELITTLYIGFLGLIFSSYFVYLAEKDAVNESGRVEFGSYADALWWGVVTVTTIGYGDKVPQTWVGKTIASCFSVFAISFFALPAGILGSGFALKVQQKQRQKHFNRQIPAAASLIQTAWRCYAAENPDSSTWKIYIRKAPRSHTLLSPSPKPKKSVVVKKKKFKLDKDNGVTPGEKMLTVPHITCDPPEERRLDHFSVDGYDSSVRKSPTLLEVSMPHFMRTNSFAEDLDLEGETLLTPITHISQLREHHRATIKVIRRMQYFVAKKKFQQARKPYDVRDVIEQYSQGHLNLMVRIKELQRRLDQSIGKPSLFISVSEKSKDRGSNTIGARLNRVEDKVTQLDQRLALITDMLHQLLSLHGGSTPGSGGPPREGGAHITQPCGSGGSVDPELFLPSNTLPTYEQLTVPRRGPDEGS
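Assay system: stable KCNQ1 CHO-K1 line; medium: assay buffer, equal DMSO in all wells; timing: 90 min dye loading and 20 min compound exposure, both at room temperature; technique: kinetic FluxOR thallium fluorescence, 10-s 1-Hz baseline, 110-s post-stimulus read; read-out basis: B score of baseline-normalized fluorescence ratio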
KCNK3 inh = human KCNK3 channel inhibition, primary screen | 0.84% of 340,000 active | B-score at 10 µM | AID 602410 | O14649 | CHO-KCNK3 thallium flux, FluxOR fluorescence; stronger effect = lower value;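 active means B-score under library mean minus 4 SD, starting fluorescence ratio at most library mean plus 5 SD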;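 further: more negative B-score means stronger inhibition of thallium flux through KCNK3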
KCNK9 inh = human KCNK9 channel inhibition; HEK293 KCNK9, FluxOR thallium flux fluorescence; stronger effect = lower value; B-score at 10 µM; 1.2% of 310,000 active; AID 488922; Q9NPC2;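 active means ratio B-score over 3 SD below the library mean, with starting fluorescence within 5 SD of its mean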;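 further: negative B-score means less thallium flux so channel inhibition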
KCNQ1 block = human KCNQ1 channel inhibition. B-score at 10 µM. CHO-K1 KCNQ1, FluxOR thallium flux fluorescence; stronger effect = higher value. P51787. 1.3% of 310,000 active;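 active means compounds whose thallium flux B-score, printed positive for inhibition, exceeds three library SD while starting fluorescence stays within three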;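 further: channel opened by potassium depolarization with thallium stimulus after 20 min compound exposure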
hERG protect = shields human hERG channel from block by proarrhythmic agents. Q12809. CHO-hERG, FluxOR thallium flux, dofetilide IC70 present. activation (rescue from dofetilide block), less the hit threshold, % at 10 µM. 0.51% of 310,000 active. AID 1511;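 active means activation above the mean of controls blocked by dofetilide plus 5 SD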;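 further: thallium influx through hERG after potassium depolarization seen as dye fluorescence rise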
Kir21 block = blocks the mouse Kir2.1 inward-rectifier potassium channel | HEK293-Kir2.1, FluxOR thallium flux fluorescence; stronger effect = lower value | B-score at 10 µM | P35561 | 0.85% of 310,000 active;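 active means fluorescence ratio B-score at or below minus 3 SD of library scores, with starting-brightness B-score within 2 SD, cut at about -4.2 in these data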;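 further: channel flux triggered by added potassium and thallium sulfate stimulus; B-score of peak minus minimum fluorescence over baseline after thallium stimulus; more negative B-score means stronger Kir2.1 block with less thallium influx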
KCNK9 inh conf = confirmation of human KCNK9 potassium channel inhibitors. 43% of 4,900 active. HEK293 KCNK9 cells, FluxOR thallium flux fluorescence. shares compounds with KCNK9 inh. inhibition, % at 10 µM;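 active means thallium signal inhibited by more than 5 SD of the compound-free buffer control wells, on both duplicate plates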;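 further: 0% = assay buffer control wells without compound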
Kir21 sel = mouse Kir2.1 off-target activity of KCNK9 modulators; shares compounds with KCNK9 inh; Kir2.1 cells, FluxOR thallium flux fluorescence; inhibition, % at 10 µM; 4% of 4,900 active; AID 492993;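 active means thallium signal drop more than 5 SD beyond the mean of the no-compound control wells, seen in both duplicate plates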;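 further: signal is fluorescence rise after thallium addition divided by baseline fluorescence; plate controls were assay buffer only for no effect and full block by chlorpromazine control for full effect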
HEK293 Tl ctr = non-induced cell nonspecific activity of KCNK9 modulators. non-induced KCNK9-HEK293, FluxOR thallium flux. AID 492997. 40% of 4,900 active. inhibition, % at 10 µM. shares compounds with KCNK9 inh;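 active means thallium signal drop beyond 5 SD of the untreated control mean, on both duplicate plates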;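 further: plate controls were buffer only IC0 wells for no effect and SID17386958 at its maximal inhibitory level for full effect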
KCNK3 confirm = human KCNK3 channel inhibition, confirmation assay | shares compounds with KCNK3 inh | AID 651638 | CHO-KCNK3 thallium flux, FluxOR fluorescence; 0% buffer, 100% carvedilol maximal block | 99% of 2,400 active | ratio percent of control, % at 10 µM;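 active means ratio percent of control, averaged over triplicates, above buffer control mean plus 5 SD, cut at about 64% in these data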;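 further: ratio is the fluorescence rise from min to max over baseline after thallium stimulus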
KCNK3 uninduced = counter-screen for KCNK3 inhibitors: effect in non-induced cells. non-induced KCNK3 parental cells, FluxOR thallium flux; stronger effect = lower value. 40% of 2,400 active. shares compounds with KCNK3 inh. thallium flux ratio (lower = more inhibition) at 10 µM;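 active means thallium flux ratio, averaged over three wells, more than 5 SD below the buffer control mean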;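 further: host cells are CHO cells without KCNK3 induction; ratio is peak minus trough fluorescence over baseline then normalized to buffer controls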
Numbers without * were called inactive; i = inactive; . = not tested or not shown. In the library only some 3.7% were active in any assay of this set; here they are far more common.

SMILES	KCNQ1 act	KCNK3 inh	KCNK9 inh	KCNQ1 block	hERG protect	Kir21 block	KCNK9 inh conf	Kir21 sel	HEK293 Tl ctr	KCNK3 confirm	KCNK3 uninduced
C/C(=N\NC(=O)COc1ccc(C(C)(C)C)cc1)c1cc2ccccc2o1	i	i	i	i	-3.2	0.68	i	i	i	.	.
CCOc1ccc(-c2cc3nc(C4CCN(C(=O)OC(C)(C)C)CC4)c(C(=O)O)cn3n2)cc1	i	i	i	i	-19.1	-0.46	i	i	34.5%*	.	.
C=CCOc1c(Br)cc(/C=N/NC(N)=O)cc1OC	i	i	i	i	-5.9	0.88	.	.	.	.	.
COc1cccc(-c2nn(-c3ccccc3)cc2C(=O)Nc2nccs2)c1	i	-10.5*	-15.2*	6*	-10.6	-0.7	35.0%*	i	i	99.7*	0.122*
C=CCOc1c(CCC)cc(CCC)cc1C(N)=O	i	-9.81*	-9.38*	i	-13.4	-2.79	60.5%*	i	32.5%*	118.7*	0.152*
CCCCCCCCCCOC(=O)Cn1c(COc2cccc(C)c2)[n+](C)c2ccccc21	i	-10.2*	-13.7*	i	-13.1	-12.5*	63.5%*	63.5%*	i	100.0*	i
Cc1ccccc1OCC(=O)Nc1ccccc1N1CCC(C)CC1	i	-10.2*	-11.9*	i	-8.3	0.17	43.5%*	31.0%*	38.0%*	111.0*	i
O=C(CSc1nc2[nH]ncc2c(=O)n1-c1ccccc1)NCCc1ccccc1	i	i	i	i	-14.0	1.16	.	.	.	.	.
O=c1cc(N2CCCCC2)c(-c2ccccc2)nn1Cc1ccccc1Cl	i	-9.07*	-17.7*	i	-2.2	0.55	38.0%*	i	37.5%*	112.3*	i
COc1cccc(C(=O)Nc2cccc(-c3nnc(-c4ccccc4)o3)c2)c1	i	-10.2*	-8.43*	i	-16.0	-1.43	46.5%*	i	30.0%*	103.0*	0.154*
CCN1C(=O)/C(=C\c2ccncc2)SC1=S	i	i	i	i	-3.5	-0.66	.	.	.	.	.
COC(=O)C(C)N(C(=O)c1ccc(C(=O)c2ccccc2)cc1)c1c(C)cccc1C (stereo not given)	i	-11.2*	-8.97*	i	-3.6	-2.79	40.0%*	i	34.5%*	92.0*	i
CCOC(=O)C(CCCOc1cccc(CC)c1)C(=O)OCC	i	-10.2*	i	i	-4.9	-0.47	i	i	i	107.7*	i
CC(C)(C)n1nnnc1C(c1cccs1)N(Cc1ccc(Cl)cc1)CC1CCCO1 (stereo not given)	i	i	-16.5*	i	-9.4	-0.02	62.5%*	i	42.5%*	.	.
Cc1cccc(C(=O)N2CCCC(Nc3ccc(C)c(C)c3)C2)n1 (stereo not given)	i	i	i	i	-5.8	1.51	i	i	i	.	.
CC(C)(C)CC(C)(C)SSc1n[nH]c(=S)s1	.	i	.	.	.	.	.	.	.	.	.
CC1CCC(C(C)C)C(OC(=O)Cn2c(-c3ccc(Cl)cc3)[n+](C)c3ccccc32)C1 (stereo not given)	i	-11.2*	-12.2*	10*	-35.5	-14.8*	66.5%*	80.0%*	i	119.0*	i
COc1ccc(NC(=O)c2ccc(-c3nn(C)c(=O)c4ccccc34)cc2)cc1	i	i	i	i	-6.1	-2.09	.	.	.	.	.
COc1ccc(OC)c(NC(=O)c2cccc(NC(=O)c3ccccc3)c2)c1	i	-10.7*	-8.98*	i	-5.0	3.86	47.0%*	i	i	102.3*	i
Oc1ccccc1C1=Nc2ccccc2N=C(c2cccs2)C1	i	i	-10.1*	i	-24.1	0.05	42.5%*	i	34.0%*	.	.
CCc1ccc2nc(NC(=O)C3CCN(c4ncnc5sc(C)c(C)c45)CC3)sc2c1	.	i	.	.	.	.	.	.	.	.	.
NC(=O)CSc1nccn1Cc1ccccc1	i	i	i	i	-12.3	-1.1	.	.	.	.	.
COc1cccc(CNC(=O)c2cccc(NC(=O)C3=C(C)OCCS3)c2)c1	i	i	-8.88*	i	-13.3	1.48	50.0%*	i	i	.	.
Cc1ccc2c(CN(C)Cc3ccc(Cl)cc3)cc(=O)oc2c1	i	-15.9*	-11.5*	i	-8.9	0.8	37.5%*	i	43.5%*	94.3*	i
CN1CCN(C(c2ccccn2)c2cc(Cl)c3cccnc3c2O)CC1 (stereo not given)	i	i	i	i	-9.8	-0.47	.	.	.	.	.
SMILES	KCNQ1 act	KCNK3 inh	KCNK9 inh	KCNQ1 block	hERG protect	Kir21 block	KCNK9 inh conf	Kir21 sel	HEK293 Tl ctr	KCNK3 confirm	KCNK3 uninduced
COc1ccccc1C(=O)Oc1ccc(C(C)(C)C)cc1	i	-9.1*	i	i	-12.6	-2.3	i	i	i	92.7*	0.157*
Cc1ccc(O)c(C(=O)c2cnc3c(c2)COc2ccc(C)cc2-3)c1	i	i	-13.4*	i	-1.4	0.86	72.5%*	i	39.5%*	113.0*	i
COc1ccc(NC2CCCN(C(=O)c3cccc(N(C)C)c3)C2)cc1 (stereo not given)	i	i	i	i	-13.7	0.52	i	i	i	.	.
O=C(N/N=C/c1c(O)ccc2ccccc12)c1cccc(C(F)(F)F)c1	i	-11.3*	-9.29*	i	-8.5	-2.39	61.0%*	46.0%*	61.0%*	159.0*	0.0907*
COc1ccc(NC(=O)C23CC4CC(C2)CC(c2ccc(C)cc2)(C4)C3)cc1	i	i	i	i	-12.2	0.02	i	i	i	.	.
CCOc1ccc(CCNC(=O)CSc2nn(-c3ccc(C)c(Cl)c3)c(=S)s2)cc1OCC	i	i	i	i	-11.6	0.22	i	i	i	.	.

Compound activity deposited in PubChem BioAssay by Johns Hopkins Ion Channel Center.
